Reference: ChEMBL document CHEMBL2150931, “Design, synthesis, and biological activity of a novel series of human sirtuin-2-selective inhibitors” (J Med Chem, 2012)

Assays:
[1] = molecular target: T1, NAD-dependent protein deacetylase sirtuin-1 (Homo sapiens, UniProt Q96EB6); experiment: Inhibition of human recombinant SIRT1 using Fluor de Lys-SIRT as substrate incubated for 60 mins prior to substrate addition measured after 60 mins by fluorimetric analysis
T1 sequence (Q96EB6 whole entry): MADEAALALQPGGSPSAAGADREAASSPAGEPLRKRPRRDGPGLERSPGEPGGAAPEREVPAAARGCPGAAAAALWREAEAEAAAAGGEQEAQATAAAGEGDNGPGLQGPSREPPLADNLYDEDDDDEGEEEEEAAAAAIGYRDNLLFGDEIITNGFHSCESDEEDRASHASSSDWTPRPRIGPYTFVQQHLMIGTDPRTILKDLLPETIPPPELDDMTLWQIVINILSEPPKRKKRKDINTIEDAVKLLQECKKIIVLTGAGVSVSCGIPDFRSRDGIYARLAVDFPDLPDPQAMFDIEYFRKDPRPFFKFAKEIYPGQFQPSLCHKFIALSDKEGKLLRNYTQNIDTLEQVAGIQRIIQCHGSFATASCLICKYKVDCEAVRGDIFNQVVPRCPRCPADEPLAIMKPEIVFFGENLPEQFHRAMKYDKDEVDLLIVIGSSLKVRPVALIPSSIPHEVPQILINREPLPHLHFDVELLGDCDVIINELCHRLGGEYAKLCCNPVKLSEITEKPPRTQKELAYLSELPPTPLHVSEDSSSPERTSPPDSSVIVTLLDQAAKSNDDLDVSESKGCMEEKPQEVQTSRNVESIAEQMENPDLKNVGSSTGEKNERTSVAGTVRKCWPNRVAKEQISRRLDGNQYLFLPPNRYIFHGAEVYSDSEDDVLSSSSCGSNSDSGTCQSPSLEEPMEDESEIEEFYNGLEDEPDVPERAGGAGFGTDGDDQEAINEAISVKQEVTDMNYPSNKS
Summary of the method: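 Human recombinant SIRT1 run the same way: 60 min at 37 °C with 1 mM NAD⁺ and serial compound dilutions, then 25 μM Fluor de Lys-SIRT substrate for 60 min. Stopped with nicotinamide-containing Developer II and read 45 min later at ex 360/em 460 nm. IC₅₀ from logit regression of % inhibition vs control; means of ≥3 experiments.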

[2] = molecular target: T2, NAD-dependent protein deacetylase sirtuin-2 (Homo sapiens, UniProt Q8IXJ6); experiment: Inhibition of human recombinant SIRT2 using Fluor de Lys-SIRT as substrate incubated for 60 mins prior to substrate addition measured after 60 mins by fluorimetric analysis
T2 sequence (Q8IXJ6 whole entry): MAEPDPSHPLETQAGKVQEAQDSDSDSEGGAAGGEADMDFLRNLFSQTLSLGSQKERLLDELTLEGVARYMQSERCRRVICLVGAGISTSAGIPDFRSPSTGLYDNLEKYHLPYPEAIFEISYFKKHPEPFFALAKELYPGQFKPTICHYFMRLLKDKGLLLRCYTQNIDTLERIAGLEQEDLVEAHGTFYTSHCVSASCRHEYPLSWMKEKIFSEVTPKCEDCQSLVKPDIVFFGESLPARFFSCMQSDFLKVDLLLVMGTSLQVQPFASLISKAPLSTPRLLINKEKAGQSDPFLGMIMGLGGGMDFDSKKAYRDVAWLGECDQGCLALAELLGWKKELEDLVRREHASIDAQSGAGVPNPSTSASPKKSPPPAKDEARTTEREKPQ
Summary of the method: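 Human recombinant SIRT2 preincubated with 1 mM NAD⁺ and serial compound dilutions for 60 min at 37 °C, then 25 μM Fluor de Lys-SIRT substrate added. Reaction stopped at 60 min with Developer II containing nicotinamide. Fluorescence read 45 min later at ex 360/em 460 nm. % inhibition taken against control wells. IC₅₀ obtained by regression of log[Inh] vs logit % inhibition; means of ≥3 experiments.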

[3] = molecular target: T3, NAD-dependent protein deacetylase sirtuin-3, mitochondrial (Homo sapiens, UniProt Q9NTG7); experiment: Inhibition of human recombinant SIRT3 using Fluor de Lys-SIRT as substrate incubated for 60 mins prior to substrate addition measured after 60 mins by fluorimetric analysis
T3 sequence (Q9NTG7 whole entry): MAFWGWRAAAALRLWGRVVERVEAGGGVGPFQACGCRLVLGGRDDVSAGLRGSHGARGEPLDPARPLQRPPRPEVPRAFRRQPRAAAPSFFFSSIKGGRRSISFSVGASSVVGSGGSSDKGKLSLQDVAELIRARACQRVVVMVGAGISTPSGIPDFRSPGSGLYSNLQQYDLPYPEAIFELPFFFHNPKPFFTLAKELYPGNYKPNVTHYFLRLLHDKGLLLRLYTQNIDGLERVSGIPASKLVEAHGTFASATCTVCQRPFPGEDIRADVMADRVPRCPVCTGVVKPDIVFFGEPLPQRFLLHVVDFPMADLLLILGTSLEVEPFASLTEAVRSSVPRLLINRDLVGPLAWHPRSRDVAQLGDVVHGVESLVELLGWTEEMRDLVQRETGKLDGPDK

Row | SMILES | IC50 [1] [µM] | IC50 [2] [µM] | IC50 [3] [µM]
1 | NC(=O)c1ccccc1Nc1cccc(OCCc2ccccc2Cl)c1 | > 100 | 1.5 | –
2 | NC(=O)c1ccccc1Nc1ccc(/C=C\c2ccccc2)cc1 | > 100 | 20 | –
3 | COC(=O)/C=C/c1cccc(Nc2ccccc2C(N)=O)c1 | – | 32 | –
4 | CNC(=O)c1ccccc1Nc1ccccc1 | > 100 | > 100 | –
5 | COc1ccc(Nc2ccccc2C(N)=O)cc1 | > 100 | 80 | –
6 | NC(=O)c1ccccc1Nc1ccc(Cl)cc1 | 56 | > 100 | –
7 | Cc1ccccc1CCOc1cccc(Nc2ccccc2C(N)=O)c1 | > 100 | 1.8 | –
8 | NC(=O)c1ccccc1Nc1cccc(NC(=O)Cc2ccccc2)c1 | > 100 | 74 | –
9 | CSc1ccc(Nc2ccccc2C(N)=O)cc1 | – | > 100 | –
10 | NC(=O)c1ccccc1Nc1cccc(CCC(=O)O)c1 | 93 | > 100 | –
11 | NC(=O)c1ccccc1Nc1ccc(Oc2ccccc2)cc1 | > 100 | > 100 | –
12 | NC(=O)c1ccccc1Nc1cccc(OCCc2ccc(Br)cc2)c1 | > 100 | 1.2 | –
13 | CN(c1ccccc1)c1ccccc1C(N)=O | 75 | > 100 | –
14 | NC(=O)c1ccccc1Nc1cccc(NC(=O)c2ccccc2)c1 | > 100 | 57 | –
15 | NC(=O)c1ccccc1Nc1cccc(OCCCc2ccccc2)c1 | > 300 | 4.3 | –
16 | CC(=O)Nc1ccc(Nc2ccccc2C(N)=O)cc1 | > 100 | 77 | –
17 | NC(=O)c1ccccc1Nc1ccc(NC(=O)c2ccncc2)cc1 | > 100 | > 100 | –
18 | CC(C)C(=O)Nc1ccc(Nc2ccccc2C(N)=O)cc1 | > 100 | > 100 | –
19 | NC(=O)c1ccccc1Nc1cccc(C(=O)NCc2ccccc2)c1 | > 100 | 39 | –
20 | NC(=O)c1ccccc1Nc1ccc(-c2ccccc2)cc1 | > 100 | > 100 | –
21 | NC(=O)c1ccccc1Nc1cccc(CO)c1 | – | > 100 | –
22 | NC(=O)c1ccccc1Nc1cccc(OCCc2cccc(Cl)c2)c1 | > 100 | 2 | –
23 | NC(=O)c1ccccc1Nc1cccc(OCCc2ccccc2C(F)(F)F)c1 | > 100 | 3.1 | –
24 | NC(=O)c1ccccc1Nc1cccc(OCCc2ccc(Cl)cc2)c1 | > 100 | 0.83 | –
25 | NC(=O)c1ccccc1Nc1cccc(OCCc2ccccc2Br)c1 | > 100 | 1.1 | –

Row | SMILES | IC50 [1] [µM] | IC50 [2] [µM] | IC50 [3] [µM]
26 | NC(=O)c1ccccc1Nc1ccc(NC(=O)c2cccnc2)cc1 | > 100 | 38 | –
27 | NC(=O)c1ccccc1Nc1cccc(C(=O)Nc2ccccc2)c1 | > 100 | 83 | –
28 | NC(=O)c1ccccc1Nc1cccc(OCc2ccccc2)c1 | > 300 | 54 | –
29 | CC(C)(C)c1ccc(Nc2ccccc2C(N)=O)cc1 | – | > 100 | –
30 | NC(=O)c1ccccc1Nc1ccc(/C=C/c2ccccc2)cc1 | > 100 | > 300 | –
31 | N#Cc1ccc(Nc2ccccc2C(N)=O)cc1 | – | 93 | –
32 | Cc1cccc(Nc2ccccc2C(N)=O)c1 | – | 72 | –
33 | NC(=O)c1ccccc1Nc1cccc(OCCc2cccc(C(F)(F)F)c2)c1 | > 100 | 2.1 | –
34 | CN(C)C(=O)c1ccccc1Nc1ccccc1 | > 100 | > 100 | –
35 | Cc1cccc(CCOc2cccc(Nc3ccccc3C(N)=O)c2)c1 | > 100 | 1.8 | –
36 | Cc1ccc(CCOc2cccc(Nc3ccccc3C(N)=O)c2)cc1 | > 100 | 1.6 | –
37 | Cc1ccc(Nc2ccccc2C(N)=O)cc1 | > 100 | 60 | –
38 | NC(=O)c1ccccc1Nc1cccc(OCCc2cccc(Br)c2)c1 | > 100 | 3.4 | –
39 | NC(=O)c1ccccc1Sc1ccccc1 | – | > 100 | –
40 | NC(=O)c1ccccc1Nc1cccc(CCO)c1 | – | > 100 | –
41 | CC(C)COc1cccc(Nc2ccccc2C(N)=O)c1 | > 300 | 30 | –
42 | NC(=O)c1ccccc1Nc1ccc(NC(=O)c2ccccc2)cc1 | > 100 | 17 | –
43 | CN(C(=O)c1ccc(Nc2ccccc2C(N)=O)cc1)c1ccccc1 | > 100 | 69 | –
44 | NC(=O)c1ccccc1NCc1ccccc1 | – | > 100 | –
45 | NC(=O)c1ccccc1Nc1ccc(C(F)(F)F)cc1 | – | 69 | –
46 | COC(=O)c1cccc(Nc2ccccc2C(N)=O)c1 | > 100 | > 100 | –
47 | NC(=O)c1ccccc1Nc1cccc(Oc2ccccc2)c1 | – | 25 | –
48 | CN(C(=O)Cc1ccccc1)c1cccc(Nc2ccccc2C(N)=O)c1 | > 100 | > 100 | –
49 | NC(=O)c1ccccc1Nc1ccc(NC(=O)c2ccccn2)cc1 | > 100 | > 100 | –
50 | NC(=O)c1ccccc1Nc1cccc(OCCc2ccccc2F)c1 | > 100 | 2 | –

Row | SMILES | IC50 [1] [µM] | IC50 [2] [µM] | IC50 [3] [µM]
51 | NC(=O)c1ccccc1Nc1ccc(C(=O)Nc2ccccc2)cc1 | > 100 | 23 | –
52 | NC(=O)c1ccccc1Nc1ccc(CCc2ccccc2)cc1 | > 100 | 88 | –
53 | NC(=O)c1ccccc1Nc1ccc2ccccc2c1 | > 100 | > 100 | –
54 | CN(C(=O)c1cccc(Nc2ccccc2C(N)=O)c1)c1ccccc1 | > 100 | > 100 | –
55 | COC(=O)c1ccc(Nc2ccccc2C(N)=O)cc1 | > 100 | 83 | –
56 | NC(=O)c1ccccc1Nc1cccc(/C=C/C(=O)O)c1 | – | > 100 | –
57 | NC(=O)c1ccccc1Nc1ccc(C(=O)O)cc1 | – | > 100 | –
58 | CN(C(=O)c1ccccc1)c1cccc(Nc2ccccc2C(N)=O)c1 | > 100 | > 100 | –
59 | NC(=O)c1ccccc1Nc1cccc(-c2ccccc2)c1 | – | 33 | –
60 | O=C(O)c1ccccc1Nc1ccccc1 [FENAMIC ACID] | 68 | > 100 | –
61 | CN(Cc1ccccc1)C(=O)c1cccc(Nc2ccccc2C(N)=O)c1 | > 100 | 40 | –
62 | NC(=O)c1ccccc1Nc1ccc(NC(=O)C2CCNCC2)cc1 | > 100 | 53 | –
63 | CN(C(=O)c1ccccc1)c1ccc(Nc2ccccc2C(N)=O)cc1 | > 100 | > 300 | –
64 | NC(=O)c1ccccc1Nc1cccc(OCC2CCCCC2)c1 | 210 | 24 | –
65 | NC(=O)c1ccccc1Nc1cccc(OCCc2ccc(F)cc2)c1 | > 100 | 2.7 | –
66 | NC(=O)c1ccccc1Nc1cccc(OCCc2cccc(F)c2)c1 | > 100 | 0.57 | > 300
67 | NC(=O)c1ccccc1Nc1ccccc1 [ANILINOBENZAMIDE] | – | > 100 | –
68 | NC(=O)c1ccccc1Nc1ccc(NC(=O)C2CCCCC2)cc1 | > 100 | 25 | –
69 | COC(=O)CCc1cccc(Nc2ccccc2C(N)=O)c1 | – | 93 | –
70 | NC(=O)c1ccccc1Nc1cccc(OCCc2ccc(C(F)(F)F)cc2)c1 | > 100 | 1.4 | –
71 | NC(=O)c1ccccc1Nc1cccc(C(F)(F)F)c1 | – | 100 | –
72 | NC(=O)c1ccccc1Nc1cccc(C(=O)O)c1 | > 100 | > 100 | –
73 | NC(=O)c1ccccc1Oc1ccccc1 | > 100 | > 100 | –
